Reference: ChEMBL document CHEMBL1671691 (Antimicrob Agents Chemother, 2010)
Calls of active or inactive are those of the source. The rule behind the calls is not given here.

Legend:
Influenza A virus [1] = assay: Antiviral activity against adamantane-resistant zanamivir-,oseltamivir-susceptible Influenza A virus (A/pdm/California/04/2009(H1N1)) harboring M2 V28I, S31N mutant infected in MDCK cells assessed as determination of viral titer in cell culture at 128 uM after 24 hrs by immunofluorescence assay; format: functional, organism-based; conditions: A/California/04/2009(H1N1)
Influenza A virus [2] = assay: Antiviral activity against adamantane-, zanamivir-susceptible oseltamivir-resistant Influenza A virus (A/New Jersey/15/2007(H1N1)) harboring neuraminidase H274Y mutant infected in MDCK cells assessed as inhibition of viral replication after 3 days by microscopic analysis using crystal violet stain; format: functional, organism-based
Summary of the method: (§1)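 Confluent MDCK-ATCC monolayers infected with virus diluted to give 15–45 plaques/well. Adsorption 1 h at 37°C without drug, then washed. Overlaid with 0.8% agarose in MEM containing drug plus TPCK-trypsin: 3 μg/ml for seasonal viruses, 2 μg/ml for 2009 A(H1N1). Incubated 3 days at 37°C, 5% CO2. Ethanol-fixed, crystal violet-stained, plaques counted. EC50 by curve fit; duplicates on three occasions, mean ± SD.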

Influenza A virus [3] = assay: Antiviral activity against adamantane-resistant zanamivir-,oseltamivir-susceptible Influenza A virus (A/pdm/California/04/2009 (H1N1)) harboring M2 V28I, S31N mutant infected in MDCK cells assessed as inhibition of viral replication after 3 days by microscopic analysis using crystal violet stain; format: functional, organism-based, A/California/04/2009(H1N1)
Summary of the method: (§2)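 Plaque reduction on confluent MDCK-ATCC monolayers: pretitrated virus (15–45 plaques per well) adsorbed 1 h at 37°C without drug, then washed with PBS. Agarose overlay (0.8%, in MEM) with drug added, 3 days at 37°C. Cells fixed with 70% ethanol, stained with crystal violet, plaques counted. EC50 from curve fitting, averaged over three separate experiments in duplicate, ± SD.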

Influenza A virus [4] = assay: Antiviral activity against adamantane-, zanamivir-susceptible oseltamivir-resistant Influenza A virus (A/North Carolina/02/ 2009(H1N1)) harboring M2 S31N mutant infected in MDCK cells assessed as inhibition of viral replication after 3 days by microscopic analysis using crystal violet stain; format: functional, organism-based; summary of the method: as §1
Influenza A virus [5] = assay: Antiviral activity against oseltamivir-susceptible zanamivir-, adamantane-resistant Influenza A virus (A/Luhansk/18/2008(H1N1)) harboring neuraminidase H274Y mutant and M2 G34E mutant infected in MDCK cells assessed as inhibition of viral replication after 3 days by microscopic analysis using crystal violet stain; format: functional, organism-based
Influenza B virus = assay: microbe, parasite or virus in culture; conditions: B/Memphis/20/96, MDCK, 72 h
Influenza A virus [6] = assay: Antiviral activity against adamantane-resistant zanamivir-,oseltamivir-susceptible Influenza A virus (A/Florida/01/2009(H3N2)) harboring M2 S31N mutant infected in MDCK cells assessed as inhibition of viral replication after 3 days by microscopic analysis using crystal violet stain; format: functional, organism-based; summary of the method: as §1
Influenza A virus [7] = assay: Antiviral activity against adamantane-resistant zanamivir-,oseltamivir-susceptible Influenza A virus (A/pdm/New York/18/2009 (H1N1)) harboring M2 V28I, S31N mutant infected in MDCK cells assessed as inhibition of viral replication after 3 days by microscopic analysis using crystal violet stain; format: functional, organism-based, Influenza A virus (A/New York/18/2009(H1N1)); summary of the method: as §2

SMILES: NC(=O)c1nc(F)cnc1O [FAVIPIRAVIR]
- Activity (Influenza A virus [1]): Active
- EC50 (Influenza A virus [2]): 4900 nM
- EC50 (Influenza A virus [3]): 1970 nM
- EC50 (Influenza A virus [4]): 5030 nM
- EC50 (Influenza A virus [5]): 2930 nM
- EC50 (Influenza B virus): 1210 nM
- EC50 (Influenza A virus [6]): 450 nM
- EC50 (Influenza A virus [7]): 890 nM
